Columns and labels:
[1] = melting temperature; fluorescence melt of hairpins on a sequencing array, two-state fit, raised by 9.35 °C to match UV melts; settings: sodium 0.088 M
Method in brief: (§1)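 Cy3 fluorescence of library hairpins on a sequenced MiSeq flow cell, with annealed Cy3 and quencher oligos, was imaged in 50 mM Na-HEPES pH 8.0, 25 mM NaCl in 2.5 °C steps up to 60 °C. Signals were normalised to pre-quench Cy3 and to control variants. Melting temperature and folding enthalpy came from bootstrapped two-state fits, inverse-variance combined over four replicates. Fitted temperatures were raised by 9.35 °C to match UV melts.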

[2] = folding enthalpy; higher = less favourable; fluorescence melt of hairpins on a sequencing array, two-state fit; settings: sodium 0.088 M
Method in brief: as §1

| Sequence | Tm [1] [°C] | folding enthalpy [2] [kcal/mol] |
| --- | --- | --- |
| GTTCCGCGAAAGCGTAAC (((.(((....))).))) | 44.1 | -20.2 |
| GTTCGACCGAAAGGTAAC (((..(((....)))))) | 27.3 | -10.9 |
| GTTCGAGGAAACCCGAAC (((((.(....).))))) | 47 | -29.9 |
| GTTCGAGGAAACTCGAGC (.(((((....))))).) | 49.8 | -21.7 |
| GTTCGCCGAAAGGCCAAC (((.(((....))).))) | 39.4 | -15.3 |
| GTTCGCGAAAGCGCCAAC ((((((....)))..))) | 25.6 | -8.24 |
| GTTCGCGAAAGCGTCAAC ((((((....)))..))) | 28.1 | -9.05 |
| GTTCGCGGAAACGTGAGC (.((.((....)).)).) | 41.3 | -22.4 |
| GTTCGCTCGAAAGAGAAC (((..(((....)))))) | 37.5 | -19.8 |
| GTTCGGAAACGAAC (((((....))))) | 56 | -25.9 |
| GTTCGGGCGAAAGCCAAC (((..(((....)))))) | 26.2 | -10.7 |
| GTTCGGGGAAACTCGGAC ((.((.(....).)).)) | 39 | -25.6 |
| GTTCGTCGAAAGACAAAC (((.(((....))).))) | 41.2 | -16.6 |
| GTTCGTGGAAACACGAAC (((((((....))))))) | 65.8 | -39.4 |
| GTTCGTGGAAACACGAGC (.(((((....))))).) | 52.7 | -21.5 |
| GTTCTAGGAAACTGGAAC ((((.((....)).)))) | 42.2 | -28.7 |
| GTTCTCCGAAAGGAAAC (((.(((....)))))) | 35.8 | -16 |
| GTTCTCGAAAGAGATAAC ((((((....)))..))) | 28.8 | -13.9 |
| GTTCTCGAAAGAGTAAC ((((((....))).))) | 34.9 | -18.5 |
| GTTCTGGGAAACCGGAAC ((((.((....)).)))) | 50.9 | -41.5 |
| GTTCTTGGAAACAAGAGC (.(((((....))))).) | 41.5 | -19.6 |
| GTTGAACGAAAGTTGAAC (((.(((....))).))) | 38.1 | -25.9 |
| GTTGAAGGAAACTTCAGC (.(((((....))))).) | 41.4 | -23 |

| Sequence | Tm [1] [°C] | folding enthalpy [2] [kcal/mol] |
| --- | --- | --- |
| GTTGAAGGAAACTTCGAC ((.((((....)))).)) | 44.9 | -32.5 |
| GTTGACGAAAGTCCAAC ((((((....))).))) | 40.9 | -17.7 |
| GTTGACGAAAGTCTAAAC ((((((....)))..))) | 30.4 | -12.8 |
| GTTGACGCGAAAGCGAAC (((..(((....)))))) | 39 | -12.9 |
| GTTGACGGAAACGTTAGC (.(.(((....))).).) | 29.9 | -7.85 |
| GTTGAGCGAAAGCTAAC (((.(((....)))))) | 39.8 | -15.2 |
| GTTGAGGGAAACTTCAGC (.(((.(....).))).) | 31.7 | -16.6 |
| GTTGAGGGAAACTTCGAC ((.((.(....).)).)) | 31.5 | -20.3 |
| GTTGATGGAAACACCAAC ((((.((....)).)))) | 37 | -30.2 |
| GTTGCACGAAAGTGAAAC (((.(((....))).))) | 51.8 | -31.5 |
| GTTGCAGGAAACTGCAAC (((((((....))))))) | 68 | -39.6 |
| GTTGCAGGAAACTGTAAC (((.(((....))).))) | 45.8 | -29.8 |
| GTTGCAGGAAACTGTGAC ((..(((....)))..)) | 37.9 | -29.9 |
| GTTGCCCGAAAGGGAAAC (((.(((....))).))) | 56.4 | -32.2 |
| GTTGCCGAAAGGCAAAAC ((((((....)))..))) | 42.5 | -9.67 |
| GTTGCCGAAAGGCAAAC ((((((....))).))) | 58 | -11.6 |
| GTTGCCGAAAGGCGGAAC ((((((....)))..))) | 32.8 | -7.95 |
| GTTGCCGAAAGGCGTAAC ((((((....)))..))) | 34.7 | -9.66 |
| GTTGCCGAAAGGCTGAAC ((((((....)))..))) | 31.4 | -9.17 |
| GTTGCCGAAAGGCTTAAC ((((((....)))..))) | 26.6 | -8.96 |
| GTTGCCGGAAACAGCAAC (((((.(....).))))) | 46.9 | -27.4 |
| GTTGCCGGAAACGGCGAC ((.((((....)))).)) | 64.1 | -20.1 |
| GTTGCCGGAAACGGTAGC (.(.(((....))).).) | 39.7 | -17.2 |

| Sequence | Tm [1] [°C] | folding enthalpy [2] [kcal/mol] |
| --- | --- | --- |
| GTTGCGGCGAAAGCCAAC (((..(((....)))))) | 37.8 | -14.7 |
| GTTGCGGGAAACCGCGAC ((.((((....)))).)) | 60.7 | -31 |
| GTTGCGGGAAACTGCAAC (((((.(....).))))) | 56.2 | -38.5 |
| GTTGCGTCGAAAGACAAC (((..(((....)))))) | 30.3 | -13.8 |
| GTTGCTACGAAAGTAAAC (((..(((....)))))) | 28.6 | -9.44 |
| GTTGCTCGAAAGAGTAAC (((.(((....))).))) | 52.4 | -35.1 |
| GTTGCTGGAAACGGTAAC (((.(.(....).).))) | 33.7 | -16.4 |
| GTTGGACGAAAGTCAAC (((.(((....)))))) | 48.6 | -17.5 |
| GTTGGAGCGAAAGCTAAC (((..(((....)))))) | 36.9 | -21.4 |
| GTTGGAGGAAACCCCAAC (((((.(....).))))) | 44.5 | -35.2 |
| GTTGGAGGAAACTCCAGC (.(((((....))))).) | 47.6 | -21.1 |
| GTTGGAGGAAACTCTGAC ((..(((....)))..)) | 34 | -21 |
| GTTGGCCCGAAAGGGAAC (((..(((....)))))) | 45.3 | -18.8 |
| GTTGGCCGAAAGGCAAC (((.(((....)))))) | 53.9 | -16.8 |
| GTTGGCGAAAGCCCGAAC ((((((....)))..))) | 24.2 | -9.07 |
| GTTGGCGAAAGCCGAAAC ((((((....)))..))) | 38.2 | -8.56 |
| GTTGGCGAAAGCCTGAAC ((((((....)))..))) | 30.9 | -8.07 |
| GTTGGCGCGAAAGCGAAC (((..(((....)))))) | 45.9 | -12.9 |
| GTTGGCGGAAACGTCAGC (.((.((....)).)).) | 42.3 | -21.6 |
| GTTGGCTCGAAAGAGAAC (((..(((....)))))) | 34.9 | -17.1 |
| GTTGGGGGAAACTCCAAC (((((.(....).))))) | 50.4 | -41.2 |
| GTTGGGGGAAACTCCGAC ((.((.(....).)).)) | 41.6 | -25.9 |
| GTTGGGTCGAAAGACAAC (((..(((....)))))) | 38.1 | -18.2 |

| Sequence | Tm [1] [°C] | folding enthalpy [2] [kcal/mol] |
| --- | --- | --- |
| GTTGGTGGAAACACCAGC (.(((((....))))).) | 50.6 | -21.5 |
| GTTGGTGGAAACACCGAC ((.((((....)))).)) | 53.4 | -39 |
| GTTGTAACGAAAGTTAAC (((..(((....)))))) | 37.9 | -26.1 |
| GTTGTAGGAAACTACGAC ((.((((....)))).)) | 45.8 | -26 |
| GTTGTAGGAAACTGCAAC ((((.((....)).)))) | 46.9 | -17.8 |
| GTTGTCGAAAGACCCAAC ((((((....)))..))) | 26.6 | -11.1 |
| GTTGTCGAAAGACGCAAC ((((((....)))..))) | 31.9 | -9.32 |
| GTTGTCGGAAACGACAGC (.(((((....))))).) | 55.7 | -24 |
| GTTGTCGGAAACGACGAC ((.((((....)))).)) | 55.1 | -24.8 |
| GTTGTGCGAAAGCAAAAC (((.(((....))).))) | 48.7 | -24 |
| GTTGTGGGAAACCACAGC (.(((((....))))).) | 49.7 | -20 |
| GTTGTGGGAAACCGCAAC ((((.((....)).)))) | 53.8 | -43 |
| GTTGTGGGAAACTACAGC (.(((.(....).))).) | 32 | -16.8 |
| GTTGTGGGAAACTACGAC ((.((.(....).)).)) | 33.8 | -14.3 |
| GTTGTGGGAAACTGCAAC ((((..(....)..)))) | 39.3 | -12.7 |
| GTTGTTACGAAAGTAAAC (((..(((....)))))) | 44.2 | -27.2 |
| GTTGTTCGAAAGAAGAAC (((.(((....))).))) | 43.3 | -27.6 |
| GTTTACCCGAAAGGGAAC (((..(((....)))))) | 26.8 | -9.41 |
| GTTTACCGAAAGGTTAAC (((.(((....))).))) | 43.7 | -24.9 |
| GTTTACGAAAGTACAAC ((((((....))).))) | 30.4 | -11.9 |
| GTTTAGCGAAAGCTGAAC (((.(((....))).))) | 51.3 | -30.4 |
| GTTTAGGGAAACTTAAAC (((((.(....).))))) | 35.5 | -15.4 |

Source: the array DNA melting data of Ke et al. (doi:10.1101/2024.01.08.574731)
